The subject of data set [1] is Pseudomonas aeruginosa. The experiment in a line: Antibacterial activity against Pseudomonas aeruginosa ATCC 27853 infected in mouse assessed as reduction in bacterial load in thigh at 80 to 160 mg/kg, ip administered as single dose measured after 6 hrs by time kill assay. It counts as functional, organism-based. Summed up:
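Neutropenic murine thigh infection with P. aeruginosa grown, subcultured and quantified in Mueller-Hinton broth/agar; single intraperitoneal dose (80 or 160 mg/kg) given 1 h after infection; groups of two treated and two untreated mice euthanized at 0–6 h post-dose; thigh CFU counted; mean and standard deviation from four thighs of two mice.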

Data set [2] is described as follows: Metal chelating activity assessed as Fe3+-compound complex formation at 5 to 1280 uM after 3 hrs by chrome azural S assay. Summed up:
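Modified CAS assay: CTAB–CAS–Fe(III) reagent in MES buffer pH 5.6 mixed 1:1 with compound or deferoxamine mesylate in water, final concentrations 1.28 mM to 5 μM; incubated 37 °C, 3 h; colour change judged visually or absorbance change recorded.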

Data set [3] concerns Pseudomonas aeruginosa. The experiment in a line: Antibacterial activity against Pseudomonas aeruginosa ATCC 27853 measured after 18 hrs by dilution susceptibility test. It is filed as functional. Summed up: (§1)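 Broth dilution MIC for aerobic bacteria; compound dissolved in DMSO, serially diluted to 10 concentrations (0.25–128 μg/mL); gentamicin positive control; triplicate; six untreated media controls per plate; 35 °C for 18 h; MIC = lowest concentration preventing visible growth.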

The subject of a further data set is Escherichia coli. The experiment in a line: Antibacterial activity against Escherichia coli ATCC 25922 measured after 18 hrs by dilution susceptibility test. It counts as functional. Summed up:
as §1

Data set [4] concerns Pseudomonas aeruginosa. Kind of data set: Antibiofilm activity against Pseudomonas aeruginosa ATCC 27853 at 16 to 64 ug/ml by crystal violet microtiter method. It counts as functional, organism-based.
Data set [5] deals with Pseudomonas aeruginosa. The experiment in a line: Antibiofilm activity against Pseudomonas aeruginosa ATCC 27853 at 16 to 64 ug/ml in presence of gentamycin by crystal violet microtiter method. It counts as functional, organism-based.
A further data set has as its system Mus musculus. Kind of data set: Toxicity in mouse at 80 to 160 mg/kg, ip administered as single dose. It counts as organism-based. As to conditions: in vivo.

≈ marks a conversion by molar mass, not a printed value. Calls of active or inactive are those of the source. The calls are words filed in the database; no cut-off is given here.

As to `C[C@@H]1CC(=O)N(O)CCCC[C@@H](NC(=O)CCC(=O)O)C(=O)O[C@H](C)CC(=O)N(O)CCCC[C@@H](NC(=O)CCC(=O)O)C(=O)O[C@H](C)CC(=O)N(O)CCCC[C@@H](NC(=O)CCC(=O)O)C(=O)O1`, the outcome (with Pseudomonas aeruginosa [1]; in data set [2]) was Active. Besides, the MIC was determined as 64 µg/mL (≈ 64.6 µM) in the data set with Pseudomonas aeruginosa [3] (ATCC 27853, 18 h) and 64 µg/mL (≈ 64.6 µM) in the data set on Escherichia coli (ATCC 25922, 18 h). Also, the result in the data set on Pseudomonas aeruginosa [4] and in the data set with Pseudomonas aeruginosa [5] was inactive. Also, the Activity result in the data set on Mus musculus is recorded as “Non-Toxic”.

`CC(=O)N(O)CCCCCNC(=O)CCC(=O)N(O)CCCCCNC(=O)CCC(=O)N(O)CCCCCN`: the result in data set [2] was Active.

As to GENTAMICIN, the MIC in the data set on Pseudomonas aeruginosa [3] and in the data set on Escherichia coli was 4 µg/mL throughout.
